Laboratory results: paper PMC7993274 (Clinical and Translational Science, 2020)

Key:
[1] = Impact of food on PK; format: in vivo, human; set-up: Cmax adjusted geometric mean (90% CI) for fed vs. fasted / AUC24 adjusted geometric mean for fed vs. fasted (90% CI): unit not given beside the values; settings: for increase in AUC24 with a meal / increase in Cmax with a meal: fed vs fasted
[2] = background statement, no reference given; cited from earlier work
[3] = test system: MRP1; settings: cited from earlier work
[4] = Treatment-emergent adverse events, SAD period; format: in vivo, human
Outline: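 Double-blind, placebo-controlled study in healthy men and nonchildbearing women aged 18–55 y. The SAD period gave one fasted oral dose; the MAD period gave fed dosing q.d. for 10 days, plus a separate b.i.d. cohort. TEAEs, serious AEs and discontinuation AEs were monitored ≥28 days after the last dose. Vital signs, physical exam, 12-lead ECG, hematology, clinical chemistry and urinalysis were also recorded. Data summarized descriptively.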

AUC24 adjusted geometric mean for fed vs. fasted (90% CI) ([1]; 30 mg): 122.0 (78.7–189.2)
Cmax adjusted geometric mean (90% CI) for fed vs. fasted ([1]; 30 mg): 107.2 (74.2–154.8)
increase in AUC24 with a meal ([1]; 30 mg): 22%
increase in Cmax with a meal ([1]; 30 mg): 7%
AUC24 adjusted geometric mean for fed vs. fasted (90% CI) ([1]; 100 mg): 155.7 (99.1–244.6)
Cmax adjusted geometric mean (90% CI) for fed vs. fasted ([1]; 100 mg): 160.2 (109.7–234.0)
increase in AUC24 with a meal ([1]; 100 mg): 56%
increase in Cmax with a meal ([1]; 100 mg): 60%
AUC24 adjusted geometric mean for fed vs. fasted (90% CI) ([1]; 400 mg): 175.6 (113.3–272.3)
Cmax adjusted geometric mean (90% CI) for fed vs. fasted ([1]; 400 mg): 144.8 (100.2–209.1)
increase in AUC24 with a meal ([1]; 400 mg): 76%
increase in Cmax with a meal ([1]; 400 mg): 45%
median Tmax with food ([1]; fed, day 1 MAD, doses of 30–400 mg): 3.0 to 4.0 h
SMILES: Cn1cc(-c2cn3nccc3c(-c3cnn([C@]4(CC#N)C[C@@H](C#N)C4)c3)n2)cn1 [PF‐06826647]
cellular permeability [2]: ~ 17 × 10^‐6 cm/s
inhibition of transporter protein MRP1 [3]: minimal inhibition
AEs ([4]; SAD 3 mg (n = 6)): 0 n
AEs leading to study drug dose reduction or interruption ([4]; SAD 3 mg (n = 6)): 0 n
Participants with AEs ([4]; SAD 3 mg (n = 6)): 0 n (%)
Participants with TEAEs: Alanine aminotransferase increased ([4]; SAD 3 mg (n = 6)): 0 n (%)
Participants with TEAEs: Aspartate aminotransferase increased ([4]; SAD 3 mg (n = 6)): 0 n (%)
Participants with TEAEs: Edema ([4]; SAD 3 mg (n = 6)): 0 n (%)
Participants with TEAEs: Face edema ([4]; SAD 3 mg (n = 6)): 0 n (%)
Participants with TEAEs: Gastrointestinal disorders (SOC) ([4]; SAD 3 mg (n = 6)): 0 n (%)
Participants with TEAEs: General disorders and administration site conditions (SOC) ([4]; SAD 3 mg (n = 6)): 0 n (%)
Participants with TEAEs: Headache ([4]; SAD 3 mg (n = 6)): 0 n (%)
Participants with TEAEs: Injury, poisoning, and procedural complications (SOC) ([4]; SAD 3 mg (n = 6)): 0 n (%)
Participants with TEAEs: Investigations (SOC) ([4]; SAD 3 mg (n = 6)): 0 n (%)
Participants with TEAEs: Nausea ([4]; SAD 3 mg (n = 6)): 0 n (%)
Participants with TEAEs: Nervous system disorders (SOC) ([4]; SAD 3 mg (n = 6)): 0 n (%)
Participants with TEAEs: Periorbital hematoma ([4]; SAD 3 mg (n = 6)): 0 n (%)
Participants with TEAEs: Periorbital hemorrhage ([4]; SAD 3 mg (n = 6)): 0 n (%)
Participants with TEAEs: Peripheral swelling ([4]; SAD 3 mg (n = 6)): 0 n (%)
Participants with TEAEs: Pruritus ([4]; SAD 3 mg (n = 6)): 0 n (%)
Participants with TEAEs: Rash ([4]; SAD 3 mg (n = 6)): 0 n (%)
Participants with TEAEs: Skin and subcutaneous tissue disorders (SOC) ([4]; SAD 3 mg (n = 6)): 0 n (%)
Participants with TEAEs: Urticaria ([4]; SAD 3 mg (n = 6)): 0 n (%)
SAEs ([4]; SAD 3 mg (n = 6)): 0 n
Severe AEs ([4]; SAD 3 mg (n = 6)): 0 n
AEs ([4]; SAD 10 mg (n = 6)): 0 n
AEs leading to study drug dose reduction or interruption ([4]; SAD 10 mg (n = 6)): 0 n
Participants with AEs ([4]; SAD 10 mg (n = 6)): 0 n (%)
Participants with TEAEs: Alanine aminotransferase increased ([4]; SAD 10 mg (n = 6)): 0 n (%)
Participants with TEAEs: Aspartate aminotransferase increased ([4]; SAD 10 mg (n = 6)): 0 n (%)
Participants with TEAEs: Edema ([4]; SAD 10 mg (n = 6)): 0 n (%)
Participants with TEAEs: Face edema ([4]; SAD 10 mg (n = 6)): 0 n (%)
Participants with TEAEs: Gastrointestinal disorders (SOC) ([4]; SAD 10 mg (n = 6)): 0 n (%)
Participants with TEAEs: General disorders and administration site conditions (SOC) ([4]; SAD 10 mg (n = 6)): 0 n (%)
Participants with TEAEs: Headache ([4]; SAD 10 mg (n = 6)): 0 n (%)
Participants with TEAEs: Injury, poisoning, and procedural complications (SOC) ([4]; SAD 10 mg (n = 6)): 0 n (%)
Participants with TEAEs: Investigations (SOC) ([4]; SAD 10 mg (n = 6)): 0 n (%)
Participants with TEAEs: Nausea ([4]; SAD 10 mg (n = 6)): 0 n (%)
Participants with TEAEs: Nervous system disorders (SOC) ([4]; SAD 10 mg (n = 6)): 0 n (%)
Participants with TEAEs: Periorbital hematoma ([4]; SAD 10 mg (n = 6)): 0 n (%)
Participants with TEAEs: Periorbital hemorrhage ([4]; SAD 10 mg (n = 6)): 0 n (%)
Participants with TEAEs: Peripheral swelling ([4]; SAD 10 mg (n = 6)): 0 n (%)
Participants with TEAEs: Pruritus ([4]; SAD 10 mg (n = 6)): 0 n (%)
Participants with TEAEs: Rash ([4]; SAD 10 mg (n = 6)): 0 n (%)
Participants with TEAEs: Skin and subcutaneous tissue disorders (SOC) ([4]; SAD 10 mg (n = 6)): 0 n (%)
Participants with TEAEs: Urticaria ([4]; SAD 10 mg (n = 6)): 0 n (%)
SAEs ([4]; SAD 10 mg (n = 6)): 0 n
Severe AEs ([4]; SAD 10 mg (n = 6)): 0 n
AEs ([4]; SAD 30 mg (n = 8)): 0 n
AEs leading to study drug dose reduction or interruption ([4]; SAD 30 mg (n = 8)): 0 n
Participants with AEs ([4]; SAD 30 mg (n = 8)): 0 n (%)
Participants with TEAEs: Alanine aminotransferase increased ([4]; SAD 30 mg (n = 8)): 0 n (%)
Participants with TEAEs: Aspartate aminotransferase increased ([4]; SAD 30 mg (n = 8)): 0 n (%)
Participants with TEAEs: Edema ([4]; SAD 30 mg (n = 8)): 0 n (%)
Participants with TEAEs: Face edema ([4]; SAD 30 mg (n = 8)): 0 n (%)
Participants with TEAEs: Gastrointestinal disorders (SOC) ([4]; SAD 30 mg (n = 8)): 0 n (%)
Participants with TEAEs: General disorders and administration site conditions (SOC) ([4]; SAD 30 mg (n = 8)): 0 n (%)
Participants with TEAEs: Headache ([4]; SAD 30 mg (n = 8)): 0 n (%)
Participants with TEAEs: Injury, poisoning, and procedural complications (SOC) ([4]; SAD 30 mg (n = 8)): 0 n (%)
Participants with TEAEs: Investigations (SOC) ([4]; SAD 30 mg (n = 8)): 0 n (%)
Participants with TEAEs: Nausea ([4]; SAD 30 mg (n = 8)): 0 n (%)
Participants with TEAEs: Nervous system disorders (SOC) ([4]; SAD 30 mg (n = 8)): 0 n (%)
Participants with TEAEs: Periorbital hematoma ([4]; SAD 30 mg (n = 8)): 0 n (%)
Participants with TEAEs: Periorbital hemorrhage ([4]; SAD 30 mg (n = 8)): 0 n (%)
Participants with TEAEs: Peripheral swelling ([4]; SAD 30 mg (n = 8)): 0 n (%)
